# Results taken from ChEMBL document CHEMBL1921722, “In vitro and in vivo evaluation of select kahalalide F analogs with antitumor and antifungal activities” (Bioorg Med Chem, 2011).
# Calls of active or inactive are those of the source.
# Key:
# [1] = system: MDA-MB-435; test: Cytotoxicity against human MDA-MB-435 cells assessed as cell growth at 800 nM by sulforhodamine B assay relative to control; type: functional; settings: read-out: Activity
# [2] = system: HCC 2998; test: Cytotoxicity against human HCC2998 cells assessed as cell growth at 80 uM by sulforhodamine B assay relative to control; type: functional; settings: read-out: Activity
# [3] = system: Mus musculus; test: Acute toxicity in athymic nude mouse assessed as mortality at 12.5 mg/kg, […]; type: organism-based; parameters: dose 12.5 mg/kg, route intraperitoneal; settings: in vivo, ip, 576 h
# [4] = system: IGROV-1; test: Cytotoxicity against human IGROV1 cells assessed as cell growth at 80 uM by sulforhodamine B assay relative to control; type: functional; settings: read-out: Activity
# [5] = system: OVCAR-5; test: Cytotoxicity against human OVCAR5 cells assessed as cell growth at 80 nM by sulforhodamine B assay relative to control; type: functional; settings: read-out: Activity
# [6] = system: HL-60(TB); test: Cytotoxicity against human HL-60(TB) cells assessed as cell growth at 8 nM by sulforhodamine B assay relative to control; type: functional; settings: read-out: Activity
# [7] = system: LOX IMVI; test: Cytotoxicity against human LOXIMVI cells assessed as cell growth at 80 uM by sulforhodamine B assay relative to control; type: functional; settings: read-out: Activity
# [8] = system: RXF 393; test: Cytotoxicity against human RXF393 cells assessed as cell growth at 8 nM by sulforhodamine B assay relative to control; type: functional; settings: read-out: Activity
# [9] = system: BT-549; test: Cytotoxicity against human BT549 cells assessed as cell growth at 800 nM by sulforhodamine B assay relative to control; type: functional; settings: read-out: Activity
# Summary of the method: (§1)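 Run at NCI in the DTP 60-cell-line human tumor panel by standard procedure. Compounds were first screened at a single concentration, then tested at five tenfold-spaced concentrations. GI50 is the concentration reducing treated-cell growth to half that of untreated controls; TGI is the concentration completely halting growth.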
# [10] = system: NCI-H460; test: Cytotoxicity against human NCI-H460 cells assessed as cell growth at 80 nM by sulforhodamine B assay relative to control; type: functional; settings: read-out: Activity
# [11] = system: DU-145; test: Cytotoxicity against human DU145 cells assessed as cell growth at 80 uM by sulforhodamine B assay relative to control; type: functional; settings: read-out: Activity
# [12] = system: NCI-H460; test: Cytotoxicity against human NCI-H460 cells assessed as cell growth at 80 uM by sulforhodamine B assay relative to control; type: functional; settings: read-out: Activity
# [13] = system: SW-620; test: Antitumor activity against human SW620 cells xenografted in mouse assessed as tumor cell killing at 4.7 mg/kg, ip qd for 4 days by MTT assay; type: functional, organism-based; parameters: dose 4.7 mg/kg
# Summary of the method: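 Hollow-fiber assay in mice. Tumor lines were grown in RPMI-1640 with 10% FBS and 2 mM glutamine. Cells at 2 × 10^6 cells/ml were loaded into 1 mm PVDF fibers (500,000 Da cutoff), heat-sealed at 2 cm and held 24–48 h at 37 °C, 5% CO2 before implantation. Compound was given IP. Fibers were collected the day after the fourth treatment for MTT (OD 540 nm, group means). A ≥50% cut in percent net growth versus vehicle counted as positive.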
# [14] = system: A498; test: Cytotoxicity against human A498 cells assessed as cell growth at 80 uM by sulforhodamine B assay relative to control; type: functional; settings: read-out: Activity; summary of the method: as §1
# [15] = system: K562; test: Cytotoxicity against human K562 cells assessed as cell growth at 8 uM by sulforhodamine B assay relative to control; type: functional; settings: read-out: Activity
# [16] = system: OVCAR-4; test: Cytotoxicity against human OVCAR4 cells assessed as cell growth at 80 uM by sulforhodamine B assay relative to control; type: functional; settings: read-out: Activity
# [17] = system: UACC-62; test: Cytotoxicity against human UACC62 cells assessed as cell growth at 8 nM by sulforhodamine B assay relative to control; type: functional; settings: read-out: Activity
# [18] = system: HT-29; test: Cytotoxicity against human HT-29 cells by sulforhodamine B assay; type: functional
# Summary of the method: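 Run by the NCI Developmental Therapeutics Program on its 60-line human tumour cell panel using the standard procedure. Compounds went through a single-concentration prescreen first, and those active by NCI criteria went on to a five-concentration growth-inhibition test. GI50 is the concentration that cuts growth of treated cells to half that of untreated control cells.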
# [19] = system: MDA-MB-435; test: Cytotoxicity against human MDA-MB-435 cells assessed as cell growth at 80 nM by sulforhodamine B assay relative to control; type: functional; settings: read-out: Activity
# [20] = system: EKVX; test: Cytotoxicity against human EKVX cells assessed as cell growth at 80 nM by sulforhodamine B assay relative to control; type: functional; settings: read-out: Activity
# [21] = system: A549; test: Cytotoxicity against human A549 cells assessed as cell growth at 800 nM by sulforhodamine B assay relative to control; type: functional; settings: read-out: Activity; summary of the method: as §1
# [22] = system: NCI-H226; test: Cytotoxicity against human NCI-H226 cells assessed as cell growth at 800 nM by sulforhodamine B assay relative to control; type: functional; settings: read-out: Activity
# [23] = system: HCT-15; test: Cytotoxicity against human HCT15 cells assessed as cell growth at 8 uM by sulforhodamine B assay relative to control; type: functional; settings: read-out: Activity
# [24] = system: SK-MEL-28; test: Cytotoxicity against human SK-MEL-28 cells assessed as cell growth at 80 uM by sulforhodamine B assay relative to control; type: functional; settings: read-out: Activity
# [25] = system: A549; test: Cytotoxicity against human A549 cells assessed as cell growth at 8 nM by sulforhodamine B assay relative to control; type: functional; settings: read-out: Activity; summary of the method: as §1
# [26] = system: K562; test: Cytotoxicity against human K562 cells assessed as cell growth at 800 nM by sulforhodamine B assay relative to control; type: functional; settings: read-out: Activity
# [27] = system: SK-OV-3; test: Cytotoxicity against human SKOV3 cells assessed as cell growth at 80 uM by sulforhodamine B assay relative to control; type: functional; settings: read-out: Activity
# [28] = system: 786-0; test: Cytotoxicity against human 786-0 cells assessed as cell growth at 80 nM by sulforhodamine B assay relative to control; type: functional; settings: read-out: Activity; summary of the method: as §1
# [29] = system: HCC 2998; test: Cytotoxicity against human HCC2998 cells assessed as cell growth at 8 nM by sulforhodamine B assay relative to control; type: functional; settings: read-out: Activity
# [30] = system: SF-295; test: Cytotoxicity against human SF295 cells by sulforhodamine B assay; type: functional; settings: for TGI: read-out: pTGI (converted)
# Summary of the method: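 NCI Developmental Therapeutics Program 60-cell-line human tumor panel screen, run at NCI. A single-concentration pre-screen was followed by a five-concentration dose-response in 10-fold steps. GI50 is the concentration that reduces growth of treated cells to half that of untreated control cells. TGI is the concentration that completely halts growth.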
# [31] = system: OVCAR-5; test: Cytotoxicity against human OVCAR5 cells assessed as cell growth at 800 nM by sulforhodamine B assay relative to control; type: functional; settings: read-out: Activity
# [32] = system: UO-31; test: Cytotoxicity against human UO31 cells assessed as cell growth at 80 nM by sulforhodamine B assay relative to control; type: functional; settings: read-out: Activity
# [33] = system: KM12; test: Cytotoxicity against human KM12 cells assessed as cell growth at 80 uM by sulforhodamine B assay relative to control; type: functional; settings: read-out: Activity
# [34] = system: NCI-H322M; test: Cytotoxicity against human NCI-H322M cells assessed as cell growth at 80 nM by sulforhodamine B assay relative to control; type: functional; settings: read-out: Activity
# [35] = system: SF-268; test: Cytotoxicity against human SF268 cells assessed as cell growth at 800 nM by sulforhodamine B assay relative to control; type: functional; settings: read-out: Activity
# [36] = system: SNB-75; test: Cytotoxicity against human SNB75 cells assessed as cell growth at 80 nM by sulforhodamine B assay relative to control; type: functional; settings: read-out: Activity
# [37] = system: RXF 393; test: Cytotoxicity against human RXF393 cells assessed as cell growth at 80 uM by sulforhodamine B assay relative to control; type: functional; settings: read-out: Activity
smiles,measurement,setting,value
C/C=C1\NC(=O)[C@H](Cc2ccccc2)NC(=O)[C@@H](C(C)C)NC(=O)[C@@H]([C@@H](C)CC)NC(=O)[C@H](NC(=O)[C@H](NC(=O)[C@H](CCCNCc2ccc(N3CCOCC3)cc2)NC(=O)[C@H]2CCCN2C(=O)[C@H](NC(=O)[C@@H](NC(=O)[C@@H](NC(=O)[C@H](NC(=O)CCCC(C)C)C(C)C)[C@@H](C)O)C(C)C)C(C)C)[C@@H](C)CC)[C@@H](C)OC(=O)[C@H](C(C)C)NC1=O,growth at 0.8 µM,[1],94%
same,growth at 80 µM,[2],-69%
same,Activity,[3],Non-toxic
same,growth at 80 µM,[4],-30%
same,growth at 0.08 µM,[5],93%
same,growth at 0.008 µM,[6],94%
same,growth at 80 µM,[7],-59%
same,growth at 0.008 µM,[8],111%
same,growth at 0.8 µM,[9],89%
same,growth at 0.08 µM,[10],103%
same,growth at 80 µM,[11],-73%
same,growth at 80 µM,[12],2%
same,Activity,[13],inactive
same,growth at 80 µM,[14],-91%
same,growth at 8 µM,[15],37%
same,growth at 80 µM,[16],-15%
same,growth at 0.008 µM,[17],102%
same,GI50,[18]; read-out: GI50,224 nM
same,GI50,[18]; read-out: pGI50 (converted),224 nM
same,growth at 0.08 µM,[19],99%
same,growth at 0.08 µM,[20],98%
same,growth at 0.8 µM,[21],-40%
same,growth at 0.8 µM,[22],104%
same,growth at 8 µM,[23],-82%
same,growth at 80 µM,[24],-13%
same,growth at 0.008 µM,[25],99%
same,growth at 0.8 µM,[26],102%
same,growth at 80 µM,[27],-23%
same,growth at 0.08 µM,[28],93%
same,growth at 0.008 µM,[29],97%
same,GI50,[30],1740 nM
same,LC50,[30],> 75900 nM
same,TGI,[30],3890 nM
same,growth at 0.8 µM,[31],64%
same,growth at 0.08 µM,[32],104%
same,growth at 80 µM,[33],9%
same,growth at 0.08 µM,[34],92%
same,growth at 0.8 µM,[35],90%
same,growth at 0.08 µM,[36],113%
same,growth at 80 µM,[37],-27%
C/C=C1\NC(=O)[C@H](Cc2ccccc2)NC(=O)[C@@H](C(C)C)NC(=O)[C@@H]([C@@H](C)CC)NC(=O)[C@H](NC(=O)[C@H](NC(=O)[C@H](CCCNCc2ccc(F)c(C)c2)NC(=O)[C@H]2CCCN2C(=O)[C@H](NC(=O)[C@@H](NC(=O)[C@@H](NC(=O)[C@H](NC(=O)CCCC(C)C)C(C)C)[C@@H](C)O)C(C)C)C(C)C)[C@@H](C)CC)[C@@H](C)OC(=O)[C@H](C(C)C)NC1=O,growth at 0.8 µM,[1],83%
same,growth at 80 µM,[2],-88%
same,Activity,[3],Non-toxic
same,growth at 80 µM,[4],-26%
same,growth at 0.08 µM,[5],96%
same,growth at 0.008 µM,[6],91%
same,growth at 80 µM,[7],-92%
same,growth at 0.008 µM,[8],103%
same,growth at 0.8 µM,[9],87%
same,growth at 0.08 µM,[10],104%
same,growth at 80 µM,[11],-91%
same,growth at 80 µM,[12],2%
same,Activity,[13],inactive
same,growth at 80 µM,[14],-100%
same,growth at 8 µM,[15],-43%
same,growth at 80 µM,[16],-20%
same,growth at 0.008 µM,[17],103%
same,GI50,[18]; read-out: GI50,164 nM
same,GI50,[18]; read-out: pGI50 (converted),162 nM
same,growth at 0.08 µM,[19],103%
same,growth at 0.08 µM,[20],97%
same,growth at 0.8 µM,[21],-40%
same,growth at 0.8 µM,[22],98%
same,growth at 8 µM,[23],-92%
same,growth at 80 µM,[24],1%
same,growth at 0.008 µM,[25],100%
same,growth at 0.8 µM,[26],107%
same,growth at 80 µM,[27],-75%
same,growth at 0.08 µM,[28],97%
same,growth at 0.008 µM,[29],108%
same,GI50,[30],1260 nM
same,TGI,[30],2400 nM
same,growth at 0.8 µM,[31],55%
same,growth at 0.08 µM,[32],106%
same,growth at 80 µM,[33],-36%
same,growth at 0.08 µM,[34],95%
same,growth at 0.8 µM,[35],63%
same,growth at 0.08 µM,[36],115%
same,growth at 80 µM,[37],-79%
